ChEMBL document CHEMBL1255409, “In vitro activity of ceftaroline against 623 diverse strains of anaerobic bacteria” (2010)
Converted amounts (≈) assume the structure as drawn.

Columns and labels:
Type in all cases: functional
Clostridium citroniae = assay: Antimicrobial activity against Clostridium citroniae under anaerobic conditions after 44 hrs by CLSI-M11-47 protocol based agar dilution method; conditions: Enterocloster citroniae
In short: (§1)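 Reference agar dilution per CLSI M11-A7 with plates made on test day. Clinical isolates were stored at −70°C in 20% skim milk, subcultured twice, and 48-h cell paste was suspended in brucella broth to 0.5 McFarland. About 10^5 CFU/spot was applied with a Steers replicator. Plates were incubated 44 h at 37°C anaerobically. MIC was the lowest concentration giving complete inhibition or marked growth reduction versus the drug-free control.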

Clostridium cadaveris = assay: Antimicrobial activity against Clostridium cadaveris under anaerobic conditions after 44 hrs by CLSI-M11-47 protocol based agar dilution method; in short: as §1
Anaerococcus prevotii = assay: Antimicrobial activity against Anaerococcus prevotii under anaerobic conditions after 44 hrs by CLSI-M11-47 protocol based agar dilution method; in short: as §1
[1] = test system: Clostridium celerecrescens; assay: Antimicrobial activity against Clostridium celerecrescens under anaerobic conditions after 44 hrs by CLSI-M11-47 protocol based agar dilution method; conditions: Lacrimispora celerecrescens; in short: as §1
Prevotella bivia = assay: Antimicrobial activity against Prevotella bivia under anaerobic conditions after 44 hrs by CLSI-M11-47 protocol based agar dilution method
In short: (§2)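 Clinical isolates were stored at −70°C in 20% skim milk and identified phenotypically or by partial 16S rRNA sequencing. Each strain was subcultured twice from frozen stock. Cell paste from 48-h cultures was suspended in brucella broth to a 0.5 McFarland standard. About 10^5 CFU per spot were applied by Steers replicator to agar dilution plates prepared on the day of testing. Plates were incubated 44 h at 37°C in an anaerobic chamber. MIC was taken as the lowest concentration giving complete inhibition or marked reduction of growth versus the drug-free control.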

Fusobacterium nucleatum = assay: Antimicrobial activity against Fusobacterium nucleatum under anaerobic conditions after 44 hrs by CLSI-M11-47 protocol based agar dilution method; in short: as §2
Prevotella nanceiensis = assay: Antimicrobial activity against Prevotella nanceiensis under anaerobic conditions after 44 hrs by CLSI-M11-47 protocol based agar dilution method; conditions: Hoylesella nanceiensis; in short: as §2
Prevotella tannerae = assay: Antimicrobial activity against Prevotella tannerae under anaerobic conditions after 44 hrs by CLSI-M11-47 protocol based agar dilution method; conditions: Alloprevotella tannerae; in short: as §2
[2] = test system: Peptoniphilus asaccharolyticus; assay: Antimicrobial activity against Peptoniphilus asaccharolyticus under anaerobic conditions after 44 hrs by CLSI-M11-47 protocol based agar dilution method; in short: as §2
[3] = test system: Clostridium paraputrificum; assay: Antimicrobial activity against Clostridium paraputrificum under anaerobic conditions after 44 hrs by CLSI-M11-47 protocol based agar dilution method; in short: as §1
[4] = test system: Bacteroides thetaiotaomicron; assay: Antimicrobial activity against Bacteroides thetaiotaomicron under anaerobic conditions after 44 hrs by CLSI-M11-47 protocol based agar dilution method; in short: as §1
[5] = test system: Paraclostridium bifermentans; assay: Antimicrobial activity against Clostridium bifermentans under anaerobic conditions after 44 hrs by CLSI-M11-47 protocol based agar dilution method; in short: as §1
Clostridium tertium = assay: Antimicrobial activity against Clostridium tertium under anaerobic conditions after 44 hrs by CLSI-M11-47 protocol based agar dilution method; in short: as §1
Gemella sanguinis = assay: Antimicrobial activity against Gemella sanguinis under anaerobic conditions after 44 hrs by CLSI-M11-47 protocol based agar dilution method; in short: as §2
[6] = test system: Enterocloster clostridioformis; assay: Antimicrobial activity against Clostridium clostridioforme under anaerobic conditions after 44 hrs by CLSI-M11-47 protocol based agar dilution method; in short: as §1
Collinsella aerofaciens = assay: Antimicrobial activity against Colinsella aerofaciens under anaerobic conditions after 44 hrs by CLSI-M11-47 protocol based agar dilution method; in short: as §1
[7] = test system: Lacticaseibacillus rhamnosus; assay: Antimicrobial activity against Lactobacillus rhamnosus under anaerobic conditions after 44 hrs by CLSI-M11-47 protocol based agar dilution method; in short: as §2
Eubacterium contortum = assay: Antimicrobial activity against Eubacterium contortum under anaerobic conditions after 44 hrs by CLSI-M11-47 protocol based agar dilution method; conditions: Faecalicatena contorta; in short: as §1
Bacteroides ovatus = assay: Antimicrobial activity against Bacteroides ovatus under anaerobic conditions after 44 hrs by CLSI-M11-47 protocol based agar dilution method; in short: as §1
Fusobacterium varium = assay: Antimicrobial activity against Fusobacterium varium under anaerobic conditions after 44 hrs by CLSI-M11-47 protocol based agar dilution method; in short: as §2
Finegoldia magna = assay: Antimicrobial activity against Finegoldia magna under anaerobic conditions after 44 hrs by CLSI-M11-47 protocol based agar dilution method; in short: as §1
Prevotella denticola = assay: Antimicrobial activity against Prevotella denticola under anaerobic conditions after 44 hrs by CLSI-M11-47 protocol based agar dilution method; in short: as §2
Gemella morbillorum = assay: Antimicrobial activity against Gemella morbillorum under anaerobic conditions after 44 hrs by CLSI-M11-47 protocol based agar dilution method; in short: as §2
Eggerthella lenta = assay: Antimicrobial activity against Eggerthella lenta under anaerobic conditions after 44 hrs by CLSI-M11-47 protocol based agar dilution method; in short: as §1
Atopobium parvulum = assay: Antimicrobial activity against Atopobium parvulum under anaerobic conditions after 44 hrs by CLSI-M11-47 protocol based agar dilution method; conditions: Lancefieldella parvula; in short: as §1
[8] = test system: Paeniclostridium sordellii; assay: Antimicrobial activity against Clostridium sordellii under anaerobic conditions after 44 hrs by CLSI-M11-47 protocol based agar dilution method; conditions: Paraclostridium sordellii; in short: as §1
Prevotella corporis = assay: Antimicrobial activity against Prevotella corporis under anaerobic conditions after 44 hrs by CLSI-M11-47 protocol based agar dilution method; in short: as §2
Clostridium subterminale = assay: Antimicrobial activity against Clostridium subterminale under anaerobic conditions after 44 hrs by CLSI-M11-47 protocol based agar dilution method; in short: as §1
[9] = test system: Porphyromonas asaccharolytica; assay: Antimicrobial activity against Porphyromonas asaccharolyticus under anaerobic conditions after 44 hrs by CLSI-M11-47 protocol based agar dilution method; in short: as §2
Slackia exigua = assay: Antimicrobial activity against Slackia exigua under anaerobic conditions after 44 hrs by CLSI-M11-47 protocol based agar dilution method; in short: as §2
Porphyromonas somerae = assay: Antimicrobial activity against Porphyromonas somerae under anaerobic conditions after 44 hrs by CLSI-M11-47 protocol based agar dilution method; in short: as §2
[10] = test system: Peptostreptococcus stomatis; assay: Antimicrobial activity against Peptostreptococcus stomatis under anaerobic conditions after 44 hrs by CLSI-M11-47 protocol based agar dilution method; in short: as §2

Work on `CCO/N=C(\C(=O)N[C@@H]1C(=O)N2C(C(=O)[O-])=C(Sc3nc(-c4cc[n+](C)cc4)cs3)CS[C@H]12)c1nsc(NP(=O)(O)O)n1` [CEFTAROLINE FOSAMIL] yielded an MIC50 (Clostridium citroniae) of 1 µg/mL (≈ 1.46 µM), an MIC90 (Clostridium citroniae) of 2 µg/mL (≈ 2.92 µM) and an MIC50 (Clostridium cadaveris) of 0.5 µg/mL (≈ 0.73 µM). For the same compound, the MIC90 (Clostridium cadaveris) was 16 µg/mL (≈ 23.4 µM), the MIC50 (Anaerococcus prevotii) was 0.03 µg/mL (≈ 0.0438 µM) and the MIC90 (Anaerococcus prevotii) was 0.125 µg/mL (≈ 0.183 µM). The MIC50 [1] was 0.5 µg/mL (≈ 0.73 µM), the MIC90 [1] was 16 µg/mL (≈ 23.4 µM) and the MIC50 (Prevotella bivia) was 2 µg/mL (≈ 2.92 µM). For the same compound, the MIC90 (Prevotella bivia) was 64 µg/mL (≈ 93.5 µM), the MIC50 (Fusobacterium nucleatum) was ≤ 0.08 µg/mL and the MIC90 (Fusobacterium nucleatum) was 0.125 µg/mL (≈ 0.183 µM). The MIC50 (Prevotella nanceiensis) was 2 µg/mL (≈ 2.92 µM), the MIC90 (Prevotella nanceiensis) was 32 µg/mL (≈ 46.7 µM) and the MIC50 (Prevotella tannerae) was 2 µg/mL (≈ 2.92 µM). The MIC90 (Prevotella tannerae) was 32 µg/mL (≈ 46.7 µM), the MIC50 [2] was 0.06 µg/mL (≈ 0.0876 µM) and the MIC90 [2] was 0.25 µg/mL (≈ 0.365 µM). The MIC50 [3] was 0.5 µg/mL (≈ 0.73 µM), the MIC90 [3] was 16 µg/mL (≈ 23.4 µM) and the MIC50 [4] was 64 µg/mL (≈ 93.5 µM). For the same compound, the MIC90 [4] was > 64 µg/mL, the MIC50 [5] was 0.5 µg/mL (≈ 0.73 µM) and the MIC90 [5] was 16 µg/mL (≈ 23.4 µM). For the same compound, the MIC50 (Clostridium tertium) was 0.5 µg/mL (≈ 0.73 µM), the MIC90 (Clostridium tertium) was 16 µg/mL (≈ 23.4 µM) and the MIC50 (Gemella sanguinis) was 0.06 µg/mL (≈ 0.0876 µM). For the same compound, the MIC90 (Gemella sanguinis) was 1 µg/mL (≈ 1.46 µM), the MIC50 [6] was 1 µg/mL (≈ 1.46 µM) and the MIC90 [6] was 2 µg/mL (≈ 2.92 µM). The MIC50 (Collinsella aerofaciens) was 0.125 µg/mL (≈ 0.183 µM), the MIC90 (Collinsella aerofaciens) was 0.25 µg/mL (≈ 0.365 µM) and the MIC50 [7] was 0.5 µg/mL (≈ 0.73 µM). For the same compound, the MIC90 [7] was 1 µg/mL (≈ 1.46 µM), the MIC50 (Eubacterium contortum) was 0.125 µg/mL (≈ 0.183 µM) and the MIC90 (Eubacterium contortum) was 0.25 µg/mL (≈ 0.365 µM). For the same compound, the MIC50 (Bacteroides ovatus) was 64 µg/mL (≈ 93.5 µM), the MIC90 (Bacteroides ovatus) was > 64 µg/mL and the MIC50 (Fusobacterium varium) was 0.25 µg/mL (≈ 0.365 µM). For the same compound, the MIC90 (Fusobacterium varium) was 0.5 µg/mL (≈ 0.73 µM), the MIC50 (Finegoldia magna) was 0.25 µg/mL (≈ 0.365 µM) and the MIC90 (Finegoldia magna) was 0.5 µg/mL (≈ 0.73 µM). The MIC50 (Prevotella denticola) was 2 µg/mL (≈ 2.92 µM), the MIC90 (Prevotella denticola) was 32 µg/mL (≈ 46.7 µM) and the MIC50 (Gemella morbillorum) was 0.06 µg/mL (≈ 0.0876 µM). For the same compound, the MIC90 (Gemella morbillorum) was 1 µg/mL (≈ 1.46 µM), the MIC50 (Eggerthella lenta) was 8 µg/mL (≈ 11.7 µM) and the MIC90 (Eggerthella lenta) was 16 µg/mL (≈ 23.4 µM). For the same compound, the MIC50 (Atopobium parvulum) was 0.125 µg/mL (≈ 0.183 µM), the MIC90 (Atopobium parvulum) was 0.25 µg/mL (≈ 0.365 µM) and the MIC50 [8] was 0.5 µg/mL (≈ 0.73 µM). It also gave an MIC90 [8] of 16 µg/mL (≈ 23.4 µM), an MIC50 (Prevotella corporis) of 2 µg/mL (≈ 2.92 µM) and an MIC90 (Prevotella corporis) of 32 µg/mL (≈ 46.7 µM). It also gave an MIC50 (Clostridium subterminale) of 0.5 µg/mL (≈ 0.73 µM), an MIC90 (Clostridium subterminale) of 16 µg/mL (≈ 23.4 µM) and an MIC50 [9] of 0.015 µg/mL (≈ 0.0219 µM). It also gave an MIC90 [9] of 0.03 µg/mL (≈ 0.0438 µM), an MIC50 (Slackia exigua) of 0.125 µg/mL (≈ 0.183 µM) and an MIC90 (Slackia exigua) of 0.25 µg/mL (≈ 0.365 µM). The MIC50 (Porphyromonas somerae) was 0.015 µg/mL (≈ 0.0219 µM), the MIC90 (Porphyromonas somerae) was > 16 µg/mL and the MIC50 [10] was 0.5 µg/mL (≈ 0.73 µM). For the same compound, the MIC90 [10] was 4 µg/mL (≈ 5.84 µM).
